Measurements pooled from the literature.
Lines come from different studies, so protocols differ. Converted amounts (≈) assume the structure as drawn.
Organism: Klebsiella pneumoniae

Compound	test	system	conditions	quantity	value
Cc1[nH]c(C(=O)Nc2ccc(C(=O)NCc3n[nH]c(=O)o3)cc2N2CCN(C(=O)OC(C)(C)C)CC2)c(Cl)c1Cl	microbial growth, broth dilution	ATCC700603		MIC	> 32 µg/mL
COc1cc(C=Nc2cccc(O)c2)ccc1O	microbial growth, disc diffusion		2000 µg/mL, 24 h	inhibition zone	15.5 mm
C[C@@H](O)[C@H]1C(=O)N2C(C(=O)O)=C(SCCN=CN)C[C@H]12	microbial growth, broth dilution		clinical isolate	MIC90	256 µg/mL (≈ 855 µM)
C[C@@H](O)[C@H]1C(=O)N2C(C(=O)O)=C(SCCN=CN)C[C@H]12	microbial growth, disc diffusion		2000 µg/mL, 24 h	inhibition zone	20.5 mm
CN[C@H](CC(C)C)C(=O)N[C@H]1C(=O)N[C@@H](CC(N)=O)C(=O)N[C@H]2C(=O)N[C@H]3C(=O)N[C@H](C(=O)N[C@H](C(=O)O)c4cc(O)cc(O)c4-c4cc3ccc4O)[C@H](O)c3ccc(c(Cl)c3)Oc3cc2cc(c3O[C@@H]2O[C@H](CO)[C@@H](O)[C@H](O)[C@H]2O[C@H]2C[C@](C)(N)[C@H](O)[C@H](C)O2)Oc2ccc(cc2Cl)[C@H]1O	microbial killing	ATCC27736		MBC	1000 µg/mL (≈ 690 µM)
COc1cc(C=Nc2ccc([N+](=O)[O-])cc2)ccc1O	microbial growth, disc diffusion		2000 µg/mL, 24 h	inhibition zone	14.4 mm
CC(C)(C)OC(=O)N[C@H]1CCN(c2cc(C(=O)NCC(=O)O)ccc2NC(=O)c2cc(Br)c(Br)[nH]2)C1	microbial growth, broth dilution	ATCC700603		MIC	> 32 µg/mL
CC(C)(O/N=C(\C(=O)N[C@@H]1C(=O)N2C(C(=O)[O-])=C(C[n+]3ccccc3)CS[C@H]12)c1csc(N)n1)C(=O)O	microbial growth, broth dilution		20 h, clinical isolate	MIC	> 128 µg/mL
Cc1[nH]c(C(=O)Nc2ccc(C(=O)NCC(=O)O)cc2N2CC[C@H](N)C2)c(Cl)c1Cl.Cl	microbial growth, broth dilution	ATCC700603		MIC	> 32 µg/mL
CN(C)c1cc(NC(=O)CNC(C)(C)C)c(O)c2c1C[C@H]1C[C@H]3[C@H](N(C)C)C(O)=C(C(N)=O)C(=O)[C@@]3(O)C(O)=C1C2=O	microbial growth, broth dilution			MIC	0.5 µg/mL (≈ 0.854 µM)
CC(C)(C)OC(=O)N1CCN(c2cc(C(=O)NCC(=O)O)ccc2NC(=O)c2cc(Br)c(Br)[nH]2)CC1	microbial growth, broth dilution	ATCC700603		MIC	> 32 µg/mL
CCC(C)CCCC(=O)N[C@@H](CCN)C(=O)N[C@H](C(=O)N[C@@H](CCN)C(=O)N[C@H]1CCNC(=O)[C@H]([C@@H](C)O)NC(=O)[C@H](CCN)NC(=O)[C@H](CCN)NC(=O)[C@H](CC(C)C)NC(=O)[C@@H](CC(C)C)NC(=O)[C@H](CCN)NC1=O)[C@@H](C)O (stereo partly drawn)	microbial growth, broth dilution			MIC	0.5 µg/mL (≈ 0.433 µM)
